In experiment [1] the test system is MDA-MB-468. Nature of the experiment: In vitro inhibitory activity against mammary carcinoma MDA 468 cell lines. In kind it is functional, cell-based. The settings on record: Homo sapiens. Summed up:
(§1)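 MDA 468 cells kept in RPMI 1640 with 10% FBS and antibiotics under 5% CO2. They were seeded at 2.5-3 × 10² per well and left 4 h to attach. Drug from 10 mM DMSO stocks was diluted to 1 pM–100 µM final (DMSO ≤0.25%), n = 8, and incubated 10 days. MTT was added for 4 h, formazan solubilized in DMSO/glycine buffer, and A550 read as a measure of viable cells.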

The subject of experiment [2] is MCF7. Nature of the experiment: In vitro inhibitory activity against mammary carcinoma MCF-7 cell lines. In kind it is functional, cell-based. The note with it: Homo sapiens. In a few lines: (§2)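 Cells kept in RPMI 1640 with 10% FBS, penicillin and streptomycin, under 5% CO2, and subcultured twice weekly in log phase. They were seeded at 2.5-3 × 10² per well and left 4 h to adhere. Drug from 10 mM DMSO stocks was given at 1 pM–100 µM final (DMSO ≤0.25%), n = 8, for 7 days. MTT was added for 4 h, formazan dissolved in DMSO/glycine buffer, and absorbance read at 550 nm as viable cell number.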

Experiment [3] concerns MDA-MB-468. Nature of the experiment: In vitro cytotoxicity against MDA 468 human breast cancer cell line with ER negative EGFR positive. The class given is functional, cell-based. In a few lines:
as §1

The test system of another experiment is MDA-MB-231. Nature of the experiment: In vitro cytotoxicity against MDA 231 human breast cancer cell line with EGFR positive erbB3 positive. The class given is functional, cell-based. In a few lines: as §2
In a further experiment the test system is ZR-75-1. Nature of the experiment: In vitro cytotoxicity against ZR 75 human breast cancer cell line with ER positive. In kind it is functional, cell-based. In a few lines: as §2
A further experiment relates to T47D. Nature of the experiment: In vitro cytotoxicity against T47D human breast cancer cell line with ER negative. The class given is functional, cell-based. In a few lines:
as §2

In the next experiment the test system is T-24. Nature of the experiment: In vitro cytotoxicity against T24 human bladder cancer cell line.
Another experiment deals with IGR-37 cell line. Nature of the experiment: In vitro cytotoxicity against […] human melanoma cancer cell line. In kind it is functional, cell-based.
The test system of the next experiment is DU-145. Nature of the experiment: In vitro cytotoxicity against DU-145 human prostate cancer cell line. In kind it is functional, cell-based. In a few lines: as §2
For experiment [4], the system named is MCF7. Nature of the experiment: In vitro cytotoxicity against MCF-7/Adr human breast cancer cell line. In kind it is functional, cell-based. Summed up:
as §2

A further experiment relates to A2780. Nature of the experiment: In vitro cytotoxicity against A2780 human ovarian cancer cell line. In kind it is functional, cell-based.
A further experiment deals with WiDr. Nature of the experiment: In vitro cytotoxicity against WiDr human colon cancer cell line. In kind it is functional, cell-based.
The subject of the next experiment is SK-BR-3. Nature of the experiment: In vitro cytotoxicity against SKBR 3 human breast cancer cell line with ER negative. The class given is functional, cell-based. In a few lines:
as §2

Experiment [5] relates to MCF7. Nature of the experiment: In vitro cytotoxicity against MCF-7 human breast cancer cell line with ER positive. The class given is functional, cell-based. Summed up:
as §2

The subject of another experiment is PC-3. Nature of the experiment: In vitro cytotoxicity against PC-3 human prostate cancer cell line. The class given is functional, cell-based. In a few lines:
as §2

In another experiment the test system is A204. Nature of the experiment: In vitro cytotoxicity against A204 human rhabdomyosarcoma cancer cell line. In kind it is functional, cell-based.
The subject of the next experiment is HT-29. Nature of the experiment: In vitro cytotoxicity against HT-29 human colon cancer cell line. In kind it is functional, cell-based.

The structures appear in SMILES notation.

Consider `Nc1ccc(-c2nc3ccccc3s2)cc1Cl`, for which the IC50 in the experiment with MDA-MB-468 [1] is less than 0.1 µM; with MCF7 [2] it was less than 0.0001 µM.
Turning to `COc1cc2nc(-c3ccc(N)cc3)sc2cc1OC`, the concentration for half-maximal inhibition (IC50) with MDA-MB-468 [1] and with MCF7 [2] was greater than 10 µM each time.
`COc1cccc2sc(-c3ccc(N)cc3Cl)nc12`: the IC50 in the experiment on MDA-MB-468 [1] and with MCF7 [2] was greater than 10 µM each time.
As for `c1ccc2sc(-c3ccc(N4CCCCC4)cc3)nc2c1`, the IC50 in the experiment with MDA-MB-468 [1] and in the experiment with MCF7 [2] was greater than 10 µM throughout.
On to `Cc1cc(-c2nc3ccccc3s2)cc(Cl)c1N`, for which the IC50 in the experiment on MDA-MB-468 [1] is greater than 0.001 µM; in the experiment on MCF7 [2], less than 0.01 µM.
As for `COc1cc(OC)c2nc(-c3ccc(N)cc3)sc2c1`, in the experiment with MCF7 [2], the IC50 is greater than 10 µM.
Consider `Nc1ccc(-c2nc3cc(OCc4ccccc4)ccc3s2)c(Cl)c1`, for which the half-inhibitory concentration (IC50) in the experiment on MDA-MB-468 [1] and in the experiment on MCF7 [2] was greater than 10 µM throughout.
For `N#Cc1cc(-c2nc3ccccc3s2)ccc1N`, the IC50 in the experiment with MCF7 [2] is less than 0.01 µM.
`c1ccc2sc(-c3ccc(N4CCCC4)cc3)nc2c1` came in with an IC50 with MCF7 [2] of less than 1 µM.
In the case of `COc1cc(OC)c2sc(-c3ccc(N)cc3)nc2c1`, the IC50 with MDA-MB-468 [1] and in the experiment on MCF7 [2] was greater than 10 µM in each case.
Consider `COc1ccc2nc(-c3ccc(N)c(I)c3)sc2c1`, for which the IC50 with MDA-MB-468 [1] and with MCF7 [2] was less than 0.0001 µM each time.
For `Nc1ccc(-c2nc3ccccc3s2)cn1`, the IC50 in the experiment with MDA-MB-468 [1] and in the experiment on MCF7 [2] was greater than 10 µM in each case.
With `Nc1ccc(-c2nc3ccc(O)cc3s2)cc1`, the IC50 was greater than 10 µM in the experiment on MDA-MB-468 [1] and greater than 1 µM in the experiment with MCF7 [2].
Regarding `c1ccc2sc(-c3ccc(N4CCOCC4)cc3)nc2c1`, the IC50 with MDA-MB-468 [1] and in the experiment on MCF7 [2] was greater than 10 µM each time.
Turning to `Nc1ccc(-c2nc3ccccc3[nH]2)cc1`, the IC50 in the experiment with MDA-MB-468 [1] is greater than 10 µM; in the experiment with MCF7 [2], greater than 1 µM.
With `Nc1ccc(-c2nc3cc(O)cc(O)c3s2)cc1`, the IC50 in the experiment with MCF7 [2] is greater than 10 µM.
For the molecule `Nc1ccc(-c2nc3ccccc3s2)cc1O`, the half-inhibitory concentration (IC50) with MDA-MB-468 [1] was greater than 10 µM; in the experiment with MCF7 [2], greater than 0.0001 µM.
As for `c1ccc2sc(-c3ccncc3)nc2c1`, the IC50 in the experiment on MDA-MB-468 [1] and in the experiment with MCF7 [2] was greater than 10 µM each time.
Consider `Nc1ccc(-c2nc3ccccc3s2)cc1`, for which the IC50 in the experiment with MDA-MB-468 [3] was 0.0016 µM; with MDA-MB-468 [1] it was less than 0.001 µM; with MDA-MB-231, 0.017 µM; with ZR-75-1 it was 0.028 µM; with T47D it was greater than 10 µM; in the experiment on T-24, greater than 30 µM. For the same molecule, the IC50 with IGR-37 cell line was greater than 30 µM; with DU-145, greater than 30 µM; with MCF7 [4] it was greater than 10 µM; in the experiment on A2780, greater than 30 µM; in the experiment on MCF7 [2] it was less than 0.0001 µM; in the experiment on WiDr, greater than 30 µM. Further, the IC50 was 0.0081 µM in the experiment on SK-BR-3; 0.0008 µM in the experiment with MCF7 [5]; greater than 30 µM in the experiment on PC-3; greater than 30 µM in the experiment on A204; greater than 30 µM in the experiment with HT-29.
Consider `Nc1ccc(-c2nc3ccccc3o2)cc1`, for which the values for the half-inhibitory concentration (IC50) with MDA-MB-468 [1] and in the experiment with MCF7 [2] were greater than 1 µM and less than 0.01 µM, respectively.
Regarding `CCc1cc(-c2nc3ccccc3s2)ccc1N`, the IC50 with MDA-MB-468 [1] and in the experiment with MCF7 [2] was less than 0.0001 µM each time.
Take `Nc1ncc(-c2nc3ccccc3s2)cc1Br`: the IC50 with MDA-MB-468 [1] and in the experiment with MCF7 [2] was less than 0.01 µM in each case.
For `COc1ccc2nc(-c3ccc(N)cc3)sc2c1`, the IC50 with MDA-MB-468 [1] is greater than 10 µM; with MCF7 [2], less than 0.0001 µM.

The record behind these values is ChEMBL document CHEMBL1129614, “Antitumor benzothiazoles. 3. Synthesis of 2-(4-aminophenyl)benzothiazoles and evaluation of their activities against breast cancer cell lines in vitro and in vivo” (J Med Chem, 1996).
